Laboratory results reported in publication PMC2192647 (The Journal of Cell Biology, 2000).
Entries after “also recorded” stand apart in the source; their conditions may differ. Where two headings read alike, the source gives them in different places. One block for each molecule: values may come before it.

Assays:
[1] = system: AP-tag TGF-α; experiment: TPA-inducible shedding of AP-tag TGF-α in CHO transfectants; type: cell-based, human; details: 60 nM TPA; for Percent inhibition at 1 μM TGF-α: 1 μM inhibitor, CHO transfectants
[2] = system: AP-tag HB-EGF; experiment: TPA-inducible shedding of AP-tag HB-EGF in CHO transfectants; type: cell-based, human; details: 60 nM TPA
[3] = system: AP-tag AR; experiment: TPA-inducible shedding of AP-tag AR in CHO transfectants; type: cell-based, human; details: 60 nM TPA
[4] = system: keratinocytes; experiment: Keratinocyte migration assay in a Boyden chamber; type: cell-based, human
Outline: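 Keratinocytes grown 72 h on collagen-coated dishes, detached with trypsin-EDTA for ≤1 min, resuspended at 10^5 cells/ml. Samples placed in bottom wells of a 48-well Boyden chamber: recombinant HB-EGF, or serially diluted 48-h wounded-culture conditioned medium, with test compound added top or bottom. Collagen-coated 8-μm polycarbonate membrane; 50 μl cells per top well. Ran 4 h at 37°C. Migrated cells fixed, hematoxylin-stained, counted microscopically.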

[5] = biological target: MMP-3 (Homo sapiens, UniProt P08254); experiment: MMP-3 inhibition; type: biochemical; details: read-out: IC50 MMP-3
[6] = biological target: MMP-9 (Homo sapiens, UniProt P14780); experiment: MMP-9 inhibition; type: biochemical; details: read-out: IC50 MMP-9
[7] = system: EGFR; experiment: Wound-induced EGFR tyrosine phosphorylation in cultured keratinocytes; type: cell-based, human; details: wounded keratinocytes
Outline: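 Keratinocytes grown 72 h on collagen-coated 10-cm dishes (5 × 10^5/dish). Starved 2 h in BHE-free medium ± test compound (1 μM), cycloheximide (50 μM) or HB-EGF neutralizing antibody No. 197 (10 μg/ml). Tip-scrape wounded, incubated set times at 37°C. Lysates in Triton/vanadate buffer; EGFR immunoprecipitated overnight at 4°C with protein A-Sepharose. Run on 6% SDS-PAGE, PVDF-blotted, probed, ABC/ECL detection.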

[8] = system: Human keratinocytes; experiment: Keratinocyte growth; type: cell-based; details: 3 d
Outline: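 Human keratinocytes kept in supplemented MCDB153. Seeded at 10^5 cells/well in 6-well plates and grown 3 d with or without test compound (1 μM), EGFR neutralizing antibody No. 425 (10 μg/ml) or AG1478 (30 nM). Values are averages of triplicate experiments.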

[9] = system: AP-tag AR; experiment: Wound-induced shedding of AP-tag AR in HaCat transfectants; type: cell-based, human; details: 1 μM, 60 min after wounding
[10] = system: EGFR ligands; experiment: Release of soluble EGFR ligands from wounded keratinocytes; type: cell-based, human; details: 1 μM
Outline: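 Subconfluent keratinocytes in BHE-free medium tip-scraped in cross-stripes 5 mm apart, washed, then re-fed with or without test compound. Conditioned media collected at several times (37°C). Media added to EP170.7 cells (2 × 10^4/well) for 36 h, then [3H]thymidine (1 μCi/well) for 6 h; DNA incorporation measured. HB-EGF neutralised by preincubating with antibody No. 197 (10 μg/ml final). Four independent experiments.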

[11] = system: AP-tag TGF-α; experiment: Wound-induced shedding of AP-tag TGF-α in HaCat transfectants; type: cell-based, human; details: 1 μM, 60 min after wounding
[12] = system: wild-type HB-EGF, TGF-α, and AR; experiment: TPA-inducible shedding of wild-type ligands in CHO transfectants; type: cell-based, human; details: 10 μM, Fig. 2 b
Outline: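 CHO cells stably expressing untagged HB-EGF, AR or TGF-α, seeded at 2 × 10^5/6-cm dish, grown 24 h in Ham's F12/10% FCS. Surface-biotinylated with 0.1 mg/ml sulfo-NHS-biotin, 15 min on ice. Preincubated ±10 μM test compound for 10 min, then 30 min at 37°C with TPA plus compound. Ligands immunoprecipitated with specific antibodies and protein A; SDS-PAGE/Western blot, avidin-HRP/ECL detection.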

[13] = system: keratinocytes; experiment: Juxtacrine growth factor assay; type: cell-based, human; details: 1 μM, Fig. 7 a
Outline: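 Keratinocytes plated at 10^5 cells/well and grown 12 h. Soluble HB-EGF/AR stripped by washing in medium containing 2 M NaCl. Cells fixed in 5% buffered formalin for 5 min, then washed in RPMI 1640/10% FCS. EP170.7 cells (10^5/well) added with [3H]thymidine for 6 h. Thymidine incorporation into EP170.7 DNA measured. Averages of triplicate experiments.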

[14] = biological target: T1, MMP-1 (Homo sapiens, UniProt P03956); experiment: MMP-1 inhibition; type: biochemical
T1 sequence (P03956 100-469): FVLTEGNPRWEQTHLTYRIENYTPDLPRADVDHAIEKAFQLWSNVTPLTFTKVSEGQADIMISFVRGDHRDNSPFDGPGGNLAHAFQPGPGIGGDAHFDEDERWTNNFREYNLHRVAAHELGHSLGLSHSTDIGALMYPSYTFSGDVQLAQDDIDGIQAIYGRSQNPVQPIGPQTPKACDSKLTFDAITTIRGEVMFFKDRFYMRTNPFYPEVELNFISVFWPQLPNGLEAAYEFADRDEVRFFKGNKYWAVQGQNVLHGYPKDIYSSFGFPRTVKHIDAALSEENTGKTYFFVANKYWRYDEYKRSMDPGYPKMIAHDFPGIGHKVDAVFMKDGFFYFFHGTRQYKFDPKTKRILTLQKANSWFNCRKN

[15] = system: Human keratinocytes; experiment: Keratinocyte migration after wounding; type: cell-based; details: for Keratinocyte migration into wound area: 3 d, antibody No. 425 10 μg/ml, AG1478 30 nM, OSU8-1 1 μM; for Block of migration relative to the control: 10 μM, Fig. 6 b
Outline: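 Human keratinocytes grown on type I collagen-coated dishes or 6-well plates. At subconfluency, switched to BHE-free medium and scraped with a wide silicone rubber scraper. Washed once to remove floating cells, then re-fed BHE-free medium with or without test compound, antibody No. 425 (10 μg/ml), AG1478 (30 nM), or test compound plus HB-EGF (20 ng/ml). Cultured 3 d at 37°C.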

[16] = system: AP-tag HB-EGF; experiment: Wound-induced shedding of AP-tag HB-EGF in HaCat transfectants; type: cell-based, human; details: 1 μM, 60 min after wounding
[17] = system: plasminogen-deficient mice; details: plasminogen-deficient mice ref Lund et al. 1999; cited from earlier work
[18] = system: BALB/c mice; experiment: In vivo wound assay, full-thickness wounds in mice; details: HB-EGF 5 μg/ml in addition to 10 mM OSU8-1, day 6
Outline: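 Female BALB/c mice, 8 wk old, housed singly, anaesthetised with diethylether. Two 6-mm full-thickness punch wounds on the back, left open. Each wound received 500 μl daily for 5 d. One side got vehicle (1.5% carboxymethylcellulose in sterile PBS). The other got 10 mM test compound (n = 10) or test compound plus 5 μg/ml HB-EGF (n = 5). Wounds excised day 6, formalin-fixed, sectioned anterior-posterior, anti-cytokeratin stained.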

Chain of MMP-3 (P08254 100-477, species assumed): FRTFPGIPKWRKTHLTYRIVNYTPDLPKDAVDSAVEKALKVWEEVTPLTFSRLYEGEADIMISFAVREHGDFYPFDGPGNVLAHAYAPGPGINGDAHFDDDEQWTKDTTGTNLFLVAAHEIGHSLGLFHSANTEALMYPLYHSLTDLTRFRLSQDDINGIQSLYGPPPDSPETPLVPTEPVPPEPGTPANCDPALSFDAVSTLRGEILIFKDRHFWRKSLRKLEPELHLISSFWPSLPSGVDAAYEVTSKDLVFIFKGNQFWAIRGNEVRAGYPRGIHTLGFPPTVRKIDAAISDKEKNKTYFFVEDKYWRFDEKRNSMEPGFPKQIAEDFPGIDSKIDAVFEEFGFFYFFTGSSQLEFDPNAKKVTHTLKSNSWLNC
Chain of MMP-9 (P14780 94-707, species assumed): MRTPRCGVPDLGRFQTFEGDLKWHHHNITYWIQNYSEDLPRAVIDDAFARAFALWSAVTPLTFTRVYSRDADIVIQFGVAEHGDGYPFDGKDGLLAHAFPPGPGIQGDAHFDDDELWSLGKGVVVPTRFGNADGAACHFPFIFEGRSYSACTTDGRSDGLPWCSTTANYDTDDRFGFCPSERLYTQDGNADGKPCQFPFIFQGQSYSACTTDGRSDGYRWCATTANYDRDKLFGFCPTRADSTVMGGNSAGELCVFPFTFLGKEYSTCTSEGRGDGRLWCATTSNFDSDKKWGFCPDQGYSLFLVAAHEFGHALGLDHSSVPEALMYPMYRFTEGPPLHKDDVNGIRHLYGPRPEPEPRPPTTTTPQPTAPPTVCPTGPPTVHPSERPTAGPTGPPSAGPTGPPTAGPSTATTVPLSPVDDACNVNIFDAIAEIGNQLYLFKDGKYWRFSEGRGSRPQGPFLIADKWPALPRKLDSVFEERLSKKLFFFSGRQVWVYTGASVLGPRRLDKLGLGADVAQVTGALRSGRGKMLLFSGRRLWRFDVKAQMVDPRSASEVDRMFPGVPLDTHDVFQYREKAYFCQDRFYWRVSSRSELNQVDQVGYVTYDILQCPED

Molecule: CCCCCCCCCCCCCC(=O)O[C@@H]1[C@@H](C)[C@@]2(O)[C@@H](C=C(CO)C[C@]3(O)C(=O)C(C)=C[C@@H]23)[C@@H]2C(C)(C)[C@]12OC(C)=O [TPA, 12-O-tetradecanoylphorbol-13-acetate, reference compound]
Induction of shedding of AP-tag TGF-α ([1]; 30 min): induced the shedding | Induction of shedding of AP-tag HB-EGF ([2]; 30 min): induced the shedding | Induction of shedding of AP-tag AR ([3]; 30 min): less effective

IC50 [5]: 2.9 nM | IC50 [6]: 0.3 nM | IC50 ([14]; read-out: IC50 MMP-1): 0.3 nM | IC50 ([14]; read-out: IC50s for all three MMPs, range across MMP-1, MMP-3 and MMP-9): 0.3 to 2.9 nM
Molecule: CNC(=O)[C@H](Cc1cccc2c1CCCC2)NC(=O)[C@H](CC(C)C)[C@H](C)C(=O)NO [OSU8-1, [4-(N-hydroxyamino)-2R-isobutyl-3S-methylsuccinyl]-L-3-(5,6,7,8-tetra-hydro-1-naphthyl)alanine-N-methylamide]
Fold less potent at promoting migration: conditioned medium collected in the presence of OSU8-1 ([4]; 48-h conditioned medium of wounded keratinocytes, 1 μM OSU8-1, Fig. 7 d): ~30 fold | Effect on migration of keratinocytes induced by conditioned medium ([4]; various concentrations of OSU8-1 added to the conditioned medium, Fig. 7 e): no effect | EGFR activation after wounding ([7]; 1 μM): abrogated completely | Inhibition of cell growth ([8]; 1 μM, Fig. 7 b): ~50% | Inhibition of wound-induced shedding of AP-tag AR [9]: effective at inhibiting | Release of EGFR ligands after wounding [10]: abrogated completely | Effect on wound-induced AP-tag TGF-α shedding [11]: no effect | TPA-inducible shedding of wild-type HB-EGF, TGF-α, and AR [12]: abrogation | Block of shedding of AP-tag TGF-α ([1]; 1 μM, Fig. 2 a): partially blocked | Block of TPA-inducible shedding of AP-tag TGF-α ([1]; 10 μM, Fig. 2 a): significantly blocked | Juxtacrine growth activity of keratinocytes [13]: slightly upregulated | Block of shedding of AP-tag HB-EGF ([2]; 1 μM, Fig. 2 a): markedly blocked | Block of TPA-inducible shedding of AP-tag HB-EGF ([2]; 10 μM, Fig. 2 a): significantly blocked | Percent inhibition at 1 μM AR ([3]; 1 μM inhibitor, 30 min, CHO transfectants): 70% | Block of shedding of AP-tag AR ([3]; 1 μM, Fig. 2 a): markedly blocked | Block of TPA-inducible shedding of AP-tag AR ([3]; 10 μM, Fig. 2 a): significantly blocked | Keratinocyte migration into wound area [15]: significantly suppressed | Inhibition of wound-induced shedding of AP-tag HB-EGF [16]: effective at inhibiting

Molecule: C[C@@H]1C[C@@H]([C@H](O)CC2CC(=O)NC(=O)C2)C(=O)[C@@H](C)C1 [Cycloheximide, cycloheximide]
EGFR activation induced by wounding ([7]; 50 μM): failed to abrogate; also recorded: did not abrogate

IC50 [5]: 2 nM | IC50 [6]: 0.4 nM | IC50 ([14]; read-out: IC50 MMP-1): 0.35 nM
Molecule: CNC(=O)[C@H](Cc1cccc2ccccc12)NC(=O)[C@@H](CC(=O)NO)CC(C)C [OSU7-6, [4-(N-hydroxyamino)-2R-isobutylsuccinyl]-L-3-(1-naphthyl)-alanine-N-methylamide]
Percent inhibition at 1 μM TGF-α ([1]; 30 min): 5% | Block of migration relative to the control [15]: ~70%

Molecule: COc1ccc(S(=O)(=O)N2Cc3cc(O)c(O)cc3CC2C(=O)NO)cc1 (centres unmarked) [OSU9-6, [6,7-dihydroxy-3-(N-hydroxycarbamoyl)-2-(4-methoxybenzenesulfonyl)-1,2,3,4-tetrahydroisoquinoline]]
Percent inhibition at 1 μM TGF-α ([1]; 30 min): 5% | Block of migration relative to the control [15]: ~70%

Molecule: COc1cc2ncnc(Nc3cccc(Cl)c3)c2cc1OC [AG1478, reference compound]
Proliferation, % of the control ([8]; antibody No. 425 10 μg/ml, AG1478 30 nM): 10–15 % of the control | Keratinocyte migration into wound area [15]: suppressed

Molecule: CNC(=O)[C@H](Cc1c[nH]c2ccccc12)NC(=O)[C@@H](CC(=O)NO)CC(C)C [galardin]
Wound healing [17]: completely arrested

B1: HB-EGF: human recombinant heparin-binding EGF-like growth factor, soluble form (protein, UniProt Q99075 63-148, looked up)
Heparin-binding EGF-like …: DLQEADLDLLRVTLSSKPQALATPNKEEHGKRKKKGKGLGKKRDPCLRKYKDFCIHGECKYVKELRAPSCICHPGYHGERCHGLSL
Concentration of maximal stimulation of keratinocyte migration ([4]; recombinant HB-EGF, Boyden chamber, Fig. 7 c): 10 ng/mL | Keratinocyte migration and regeneration of the epidermis [18]: completely restored
